Measurements published in PMC4690987 (Journal of Medicinal Chemistry, 2015).

Key:
HIV-1 NL4-3 = assay: HIV-1 entry assay; type: cell-based; details: TZM-bl cells, virus production at 31 h pi; 2 50–100 nM, AZT 0.5 μg/mL, DS 100 μg/mL
How it was run: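 TZM-bl cells (HeLa stably expressing CD4, CCR5 and HIV-1 LTR-driven luciferase) were grown in DMEM/10% FBS. Cells were seeded at 1 × 10^4 per well and allowed to adhere overnight, then infected with HIV-1 NL4-3 at MOI 0.5 and kept at 37 °C. Test compound or reference agents were added at 0, 1 or 2 h pi. At 31 h cells were PBS-washed and virus production was read as LTR-luciferase RLU.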

LTR-IV G4 [1] = assay: FRET melting assay; type: binding, HIV-1; details: for stabilization (ΔTm, FRET) at 4-fold c-exNDI:DNA molar ratio: 25 °C is the maximum increase measurable, data not shown; for difference in stabilization of LTR-IV G4s vs hTel G4: FRET, equimolar amounts
How it was run: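 Oligonucleotide labelled with FAM at the 5′ end and TAMRA at the 3′ end, 0.25 μM, folded in lithium cacodylate buffer with 100 mM potassium, plus equimolar test compound. After equilibration at 4 °C, FAM emission was followed from 30 to 95 °C at 1 °C/min. Profiles were normalized, and Tm was the temperature at 0.5 normalized fluorescence.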

LTR-IV G4 [2] = assay: SPR analysis; set-up: species or system HIV-1; details: read-out: KD LTR-IV G4 (SPR); 25 °C, HEPES-KCl buffer, 1:1 binding model
How it was run: (§1)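 5′-biotinylated oligonucleotides folded (95 °C for 5 min, cooled to room temperature), diluted to 30 nM and captured on a streptavidin chip to about 500 RU, with an empty reference cell. Running buffer was 0.01 M HEPES pH 7.4, 0.2 M KCl, 3 mM EDTA. Test compound run at 25–200 nM, 30 μL/min, with 280 s contact and 360 s dissociation. Surface regenerated with 10 mM glycine pH 2.0. Sensorgrams buffer-corrected and fitted to a 1:1 model. At least two independent runs, χ2 below 0.2.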

HIV-1 NL4-3 strain [3] = assay: Antiviral assay in HIV-1 infected TZM-bl cells; type: cell-based; details: for IC50: read-out: IC50 HIV-1 strain NL4-3, MOI 0.5, 48 h, LTR-luciferase signal; for SI HIV-1 strain NL4-3: CC50 value/IC50 value
How it was run: (§2)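 TZM-bl cells (HeLa expressing CD4 and CCR5, with LTR-driven luciferase and β-galactosidase) were seeded at 1 ×10^4 cells/well in DMEM/10% FBS and left to adhere overnight. Cells were infected with HIV-1 NL4-3 or BaL at MOI 0.5, treated with serial dilutions of test compound, and incubated at 37 °C for 48 h. IC50 was taken as 50% inhibition of LTR-luciferase signal. CC50 came from parallel MTT on mock-infected cells. SI = CC50/IC50.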

HIV-1 BaL strain = assay: Antiviral assay in HIV-1 infected TZM-bl cells; type: cell-based; details: for SI HIV-1 strain BaL: CC50 value/IC50 value; for IC50: read-out: IC50 HIV-1 strain BaL, MOI 0.5, 48 h, LTR-luciferase signal
How it was run: as §2

Cytotoxicity assay = type: cell-based; details: human, uninfected (mock-infected) TZM-bl cells
How it was run: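 Run in parallel with the antiviral assay, under the same conditions but on uninfected TZM-bl cells (1 ×10^4 cells/well, seeded overnight, test compound in serial dilution, 37 °C, 48 h). Viability was read by MTT absorbance. CC50 was the concentration that reduced absorbance of mock-infected cells by 50%.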

[4] = cited from earlier work
HIV-1 NL4-3 strain [5] = details: previous work ref 27, 30; cited from earlier work
TZM-bl cells = details: values previously reported ref 27; cited from earlier work
LTR-III G4 [6] = assay: Circular dichroism; type: binding, HIV-1; details: 4:1 c-exNDI:DNA ratio, label-free oligonucleotide
How it was run: (§3)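 Unlabelled oligonucleotide, final 4 μM, in 10 mM lithium cacodylate pH 7.4 with 100 mM KCl, annealed at 95 °C for 5 min, then cooled gradually to room temperature. Test compound added to a final 16 μM. CD spectra taken at 230–320 nm (5 mm cell, average of 2 scans, buffer-corrected) while heating 20–95 °C at 5 °C/min. Tm calculated by van't Hoff two-state fit.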

LTR-IV G4 [7] = assay: Circular dichroism; type: binding, HIV-1; details: 4:1 c-exNDI:DNA ratio, label-free oligonucleotide
How it was run: as §3

hTel G4 [8] = assay: Circular dichroism; type: binding, human; details: 4:1 c-exNDI:DNA ratio, label-free oligonucleotide
How it was run: as §3

[9] = test system: LTR-III, LTR-IV, and hTel templates; assay: Taq polymerase stop assay; type: biochemical; details: 2 at 3.1–25.0 nM, K+ 100 mM
How it was run: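 A 5′-end-labelled primer was annealed to each template in lithium cacodylate buffer, with or without 100 mM KCl, by heating to 95 °C for 5 min and cooling gradually to room temperature so the templates folded into G4. A template unable to form G4 served as a control. Taq extension was run with or without test compound, and polymerase stop regions were read from the products.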

LTR-III G4 [10] = assay: ESI-MS competition assay; type: binding, HIV-1; details: 2-fold molar excess of compound
How it was run: (§4)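 G4 oligonucleotides heat-denatured and folded overnight at room temperature in 10 mM KCl, 150 mM trimethylammonium acetate pH 6.8. Equimolar pairs of G4s incubated overnight at 4 °C with 2-fold excess test compound, then injected via HPLC into ESI-MS. Binding affinity = bound/(free + bound) ×100, from reconstructed-ion chromatogram areas. Bound includes one or two ligands; free includes K+ adducts.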

LTR-IV G4 [11] = assay: ESI-MS competition assay; type: binding, HIV-1; details: 2-fold molar excess of compound
How it was run: as §4

hTel G4 [12] = assay: ESI-MS competition assay; type: binding, human; details: 2-fold molar excess of compound
How it was run: as §4

c-kit2 G4 = assay: ESI-MS competition assay; type: binding; details: 2-fold molar excess of compound
How it was run: as §4

c-myc G4 = assay: ESI-MS competition assay; type: binding; details: 2-fold molar excess of compound
How it was run: as §4

LTR-III G4 [13] = assay: SPR analysis; set-up: species or system HIV-1; details: read-out: KD LTR-III G4 (SPR); 25 °C, HEPES-KCl buffer, 1:1 binding model
How it was run: as §1

hTel G4 [14] = assay: SPR analysis; set-up: species or system human; details: read-out: KD hTel G4 (SPR); 25 °C, HEPES-KCl buffer, 1:1 binding model
How it was run: as §1

HIV-1 LTR promoter = assay: LTR-EGFP reporter assay in HeLa-Tat-III/LTR/d1EGFP cells; type: cell-based; details: noncytotoxic concentrations of 2 (62.5–250 nM), 48 h, FACS
wt LTR promoter = assay: Luciferase reporter assay in 293T cells; type: cell-based, HIV-1; details: increasing amounts of 2, 24 h
How it was run: (§5)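 HEK293T cells, 9 ×10^4 per well, transfected 24 h after seeding with 100 ng of a promoterless Luc2 vector carrying the wt or M4+5 (G4-abolishing double point mutant) HIV-1 LTR. Test compound added 1 h after transfection at various concentrations for 24 h. Luciferase activity measured. Cells lysed in RIPA, and signals normalized to total protein (BCA).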

[15] = test system: M4 + 5 mutant LTR promoter (non-G4-forming); assay: Luciferase reporter assay in 293T cells; type: cell-based, HIV-1; details: increasing amounts of 2, 24 h
How it was run: as §5

dextran sulfate [DS]
antiviral activity as a function of time of addition (0, 1, 2 h pi) (HIV-1 NL4-3): exhibited antiviral effect only when added at 0 h pi

CN(C)CCCn1c(=O)c2cc(Br)c3c(=O)n(CCCN(C)C)c(=O)c4c5[nH]c6ccccc6[nH]c5c(c1=O)c2c34 [Compound 3]
stabilization (ΔTm, FRET) at 4-fold c-exNDI:DNA molar ratio (LTR-IV G4 [1]): above 25 °C | difference in stabilization of LTR-IV G4s vs hTel G4 (LTR-IV G4 [1]): ≥ 6 °C | Kd (LTR-IV G4 [2]): 6.6 nM | IC50 (HIV-1 NL4-3 strain [3]): 15.7 ± 2.1 nM | SI HIV-1 strain BaL (HIV-1 BaL strain): 11 | IC50 (HIV-1 BaL strain): 32.5 ± 7.1 nM | CC50 (Cytotoxicity assay): 343 ± 32.2 nM

CN(C)CCCn1c(=O)c2ccc3c(=O)n(CCCN(C)C)c(=O)c4c5[nH]c6cc(C(=O)O)ccc6[nH]c5c(c1=O)c2c34 [Compound 6]
SI HIV-1 strain NL4-3 (HIV-1 NL4-3 strain [3]): >5 | CC50 (Cytotoxicity assay): > 5000 nM | pKa of the (CH2)3NHMe2+ moieties [4]: > 8.1

CN(C)c1ccc(Nc2c3ccc(NC(=O)CCN4CCCC4)cc3nc3cc(NC(=O)CCN4CCCC4)ccc23)cc1.Cl.Cl.Cl [Compound 1, BRACO-19]
SI HIV-1 strain NL4-3 (HIV-1 NL4-3 strain [3]): >3.5 | IC50 (virus production in infected cells) (HIV-1 NL4-3 strain [5]): low μM range | average selectivity index (SI) (HIV-1 NL4-3 strain [5]): 12 | CC50 (TZM-bl cells): > 12000 nM

C[N+](C)(C)CCCn1c(=O)c2ccc3c(=O)n(CCC[N+](C)(C)C)c(=O)c4c5[nH]c6ccccc6[nH]c5c(c1=O)c2c34.[I-].[I-] [Compound 10]
stabilization (ΔTm, FRET) at 4-fold c-exNDI:DNA molar ratio (LTR-IV G4 [1]): above 25 °C | difference in stabilization of LTR-IV G4s vs hTel G4 (LTR-IV G4 [1]): ≥ 6 °C | Kd (LTR-IV G4 [2]): 1.7 nM | antiviral or cytotoxic activity (HIV-1 NL4-3 strain [3]; HIV-1 NL4-3): did not display any antiviral or cytotoxic activity | CC50 (Cytotoxicity assay): > 5000 nM

CN(C)CCCn1c(=O)c2ccc3c(=O)n(CCCN(C)C)c(=O)c4c5[nH]c6ccccc6[nH]c5c(c1=O)c2c34 [Compound 2]
stabilization (ΔTm, FRET) at 4-fold c-exNDI:DNA molar ratio (LTR-IV G4 [1]): above 25 °C | difference in stabilization of LTR-IV G4s vs hTel G4 (LTR-IV G4 [1]): ≥ 6 °C | stabilization of LTR-III G4 by CD (LTR-III G4 [6]): higher than 27 °C | stabilization of LTR-IV G4 by CD (LTR-IV G4 [7]): higher than 27 °C | stabilization of hTel G4 by CD (hTel G4 [8]): 19.9 °C | Taq polymerase stop site [9]: intense stop site at the most 3′ G tract in each G4-forming template | binding affinity LTR-III (LTR-III G4 [10]; competing G4s LTR-III/LTR-IV): 71 | binding affinity LTR-III (LTR-III G4 [10]; competing G4s LTR-III/kit): 33 | binding affinity LTR-III (LTR-III G4 [10]; competing G4s LTR-III/myc): 39 | binding affinity LTR-IV (LTR-IV G4 [11]; competing G4s LTR-III/LTR-IV): 25 | binding affinity LTR-IV (LTR-IV G4 [11]; competing G4s LTR-IV/hTel): 52 | binding affinity LTR-IV (LTR-IV G4 [11]; competing G4s LTR-IV/kit): 25 | binding affinity LTR-IV (LTR-IV G4 [11]; competing G4s LTR-IV/myc): 25 | binding affinity cell G4 (hTel) (hTel G4 [12]; competing G4s LTR-III/hTel): 10 | binding affinity cell G4 (hTel) (hTel G4 [12]; competing G4s LTR-IV/hTel): 25 | binding affinity cell G4 (kit) (c-kit2 G4; competing G4s LTR-III/kit): 12 | binding affinity cell G4 (kit) (c-kit2 G4; competing G4s LTR-IV/kit): 9 | binding affinity cell G4 (myc) (c-myc G4; competing G4s LTR-III/myc): 45 | binding affinity cell G4 (myc) (c-myc G4; competing G4s LTR-IV/myc): 44 | Kd (LTR-III G4 [13]): 3.2 nM | Kd (LTR-IV G4 [2]): 6.1 nM | Kd (hTel G4 [14]): 13.1 nM | SI HIV-1 strain NL4-3 (HIV-1 NL4-3 strain [3]): 40 | IC50 (HIV-1 NL4-3 strain [3]): 13.2 ± 0.1 nM | SI HIV-1 strain BaL (HIV-1 BaL strain): 14 | IC50 (HIV-1 BaL strain): 36.2 ± 4.3 nM | CC50 (Cytotoxicity assay): 532 ± 11.7 nM | antiviral activity as a function of time of addition (0, 1, 2 h pi) (HIV-1 NL4-3): No significant difference in the activity of the compound was observed at the tested times | inhibition of mean EGFP levels (LTR promoter activity) (HIV-1 LTR promoter): up to 60% | inhibition of wt LTR luciferase activity (wt LTR promoter): up to 65% | effect on non-G4-forming mutant LTR (M4 + 5) luciferase activity [15]: no effect

CN(C)CCCn1c(=O)c2cc(Br)c3c(=O)n(CCCN(C)C)c(=O)c4c5[nH]c6ccc(C(=O)O)cc6[nH]c5c(c1=O)c2c34 [Compound 7]
Kd (LTR-IV G4 [2]): 21.6 nM | SI HIV-1 strain NL4-3 (HIV-1 NL4-3 strain [3]): >6 | CC50 (Cytotoxicity assay): > 5000 nM | pKa of the (CH2)3NHMe2+ moieties [4]: > 8.1
